Compound activity as filed in PubChem BioAssay.
A selection: hits, their analogues and other compounds. The true share with any hit is near 1.4%.
A3G deaminase: blocks human APOBEC3G single-stranded DNA deamination; Q9HC16; recombinant A3G, ssDNA deamination FAM/TAMRA fluorescence; inhibition, % at 20 µM; 330,000 tested, 0.28% active; AID 493012;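 active = inhibition of at least 40% at 20 µM, with no more than 30% in the related APOBEC3A deaminase screen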;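 also: plate controls were DMSO wells with A3G for no effect and wells lacking A3G enzyme for full effect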
Target sequence (Q9HC16 whole entry, looked up): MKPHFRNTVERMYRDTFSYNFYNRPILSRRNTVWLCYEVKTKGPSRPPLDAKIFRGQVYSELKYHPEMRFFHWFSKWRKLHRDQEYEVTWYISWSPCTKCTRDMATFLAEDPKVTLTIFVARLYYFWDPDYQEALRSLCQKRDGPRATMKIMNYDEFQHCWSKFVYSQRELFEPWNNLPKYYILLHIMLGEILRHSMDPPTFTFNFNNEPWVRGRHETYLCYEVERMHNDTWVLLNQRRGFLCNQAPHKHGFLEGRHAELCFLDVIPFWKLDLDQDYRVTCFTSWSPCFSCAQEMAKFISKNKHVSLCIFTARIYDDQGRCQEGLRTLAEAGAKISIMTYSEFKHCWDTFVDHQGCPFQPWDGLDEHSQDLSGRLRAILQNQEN
APJ antag: APJ receptor antagonism | inhibition, % at 20 µM | P35414 | 330,000 tested, 0.32% active | AID 2521 | CHO-K1 APJ beta-arrestin complementation, luminescence;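 active = inhibition above about 40% at 20 µM, limit read from the data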;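 also: cells challenged with 10 nM apelin-13 agonist together with compound; plate controls were apelin-13 plus DMSO wells for no effect and DMSO wells lacking apelin-13 for full effect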
CXCR6 inh: inhibitors of human CXCR6 receptor; 360,000 tested, 0.36% active; inhibition, % at 20 µM; CHO-K1 PathHunter CXCR6 beta-arrestin, luminescence; in the data active = inhibition above about 34%, passing the limit was not always enough;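 also: antagonist mode with CXCL16 agonist at 10 nM final; 0% = 10 nM CXCL16 with DMSO and 100% = unstimulated wells without agonist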
APJ ag: APJ receptor agonism; P35414; CHO-K1 APJ PathHunter beta-arrestin, luminescence; 0% DMSO wells, 100% apelin; activation, % at 20 µM; 330,000 tested, 0.11% active; AID 2520;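 active = activation more than six SD over the plate average, tested at 20 µM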;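 also: 0% = DMSO alone and 100% = apelin-13 at 10 nM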
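system = engineered CHO-K1 APJ arrestin reporter cells | input = 1000 cells per well | timing = overnight seeding, 90 min compound at 25 °C, 1 h detection | measured by = enzyme-fragment complementation luminescence | read-out = beta-arrestin recruitment to APJ as agonist activity, luminescent signal | control set = negative DMSO alone, positive Apelin-13 at 10 nM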
APOBEC3A inh: inhibitors of human APOBEC3A DNA deaminase | recombinant A3A, FAM/TAMRA ssDNA deamination fluorescence | 330,000 tested, 0.41% active | inhibition, % at 20 µM;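 active = at least 40% inhibition at 20 µM here, with at most 30% in a related deaminase screen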;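 also: plate controls were A3A with DMSO for no effect and wells lacking A3A enzyme for full effect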
Target sequence (P31941 whole entry, looked up): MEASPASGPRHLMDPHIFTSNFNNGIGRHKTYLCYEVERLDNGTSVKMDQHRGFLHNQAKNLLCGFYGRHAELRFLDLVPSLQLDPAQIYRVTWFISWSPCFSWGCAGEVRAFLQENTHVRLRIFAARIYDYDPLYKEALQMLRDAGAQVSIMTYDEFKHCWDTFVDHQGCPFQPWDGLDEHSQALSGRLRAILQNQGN
CCR6 antag: blocks CCL20-driven beta-arrestin recruitment at human CCR6 | P51684 | CHO-K1 CCR6 PathHunter beta-arrestin, luminescence, CCL20-stimulated | inhibition, % at 20 µM | 340,000 tested, 0.49% active;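 active = compounds whose inhibition of the agonist-driven luminescence signal at 20 µM reaches about 50%, limit read from the data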;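 also: cells stimulated with CCL20 at 14 nM final; plate controls were DMSO with CCL20 for no effect and DMSO without agonist for full effect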
APJ ag conf: confirmation of human APJ apelin receptor agonists; shares compounds with APJ ag; CHO-K1 APJ PathHunter beta-arrestin, luminescence; activation, % at 20 µM; 310 tested, 10% active;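 active = activation above 40%, taking the highest of four retests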;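 also: plate controls were DMSO wells for no effect and apelin-13 at 10 nM for full effect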
* = called active by the depositor; . = no result shown.

SMILES	A3G deaminase	APJ antag	CXCR6 inh	APJ ag	APOBEC3A inh	CCR6 antag	others
O=C(Nc1ccc(N2CCN(C(=O)c3cccs3)CC2)cc1)c1ccc([N+](=O)[O-])o1	-8	-94	0	29*	0	.	APJ ag conf=6
N#Cc1ccccc1OCC(=O)Nc1c(C(=O)C2CC2)oc2ccccc12	-1	-7	-1	40*	-2	0	APJ ag conf=7
Cc1ccc(C(=C2C3C=CC2C2C(=O)NC(=O)C32)c2ccc(C)cc2)cc1 (stereo unspecified)	-9	7	-5	-2	-1	54*
c1ccc(CNc2nc(NCc3ccccc3)c3ccccc3n2)cc1	-4	-17	-2	28*	-1	-3	APJ ag conf=24
O=C(O)C[C@H]1c2cc(C(F)(F)F)ccc2S(=O)(=O)N1Cc1ccccc1	-6	7	-2	-4	-4	-1
O=C(NC(Cc1ccccc1)C(=O)O)/C(=C/c1ccccc1)NC(=O)c1ccccc1 (stereo unspecified)	-5	19	-5	-3	-2	-2
O=[N+]([O-])c1ccc(/C=N/n2c(COc3ccccc3)n[nH]c2=S)cc1	35	-19	2	14*	-3	17	APJ ag conf=8
O=C(c1ccc(F)cc1)N1CCCCC(S(=O)(=O)c2ccccc2)C1=O (stereo unspecified)	-7	11	3	-3	-4	-8
CCOc1ccc2c(ccc(/C=C/c3cc(C)c4cccnc4c3O)[n+]2C)c1	.	.	27	.	.	31
COc1ccccc1N=c1c2c([N+](=O)[O-])cc([N+](=O)[O-])cc2n(O)n1-c1ccccc1OC	-3	-22	.	15*	2	.	APJ ag conf=17
CCC/C=C/c1ccc(CN2C(CC(C)C)C(=O)N(Cc3cn(CCOCOC)nn3)CCS2(=O)=O)cc1 (stereo unspecified)	.	.	2	.	.	.
O=C1C(Cl)=C(Nc2ccc3cn[nH]c3c2)C(=O)c2ccccc21	.	.	56*	.	.	78*
CCc1ccc(/C=C/C(=O)C2C(=O)c3ccccc3C2=O)cc1	-1	16	7	-7	-1	13
CC1=NN(c2ccccc2)C(=O)/C1=C/c1cccc(C)c1	-11	14	6	-2	-3	11
Cc1cc(Cl)c(C)c(S(=O)(=O)Oc2ccccc2NC(=O)CCC(=O)O)c1Cl	-6	-11	2	-3	-5	9
c1ccc(Nc2nc(-c3ccccc3)ns2)cc1	0	-5	-5	1	2	5
O=[N+]([O-])c1ccc(O)c(/C=N/Nc2nn[nH]n2)c1	-3	14	44*	-3	0	.
CCCN1C(=O)/C(=C\C=C2\N(CC)c3ccccc3C2(C)C)SC1=S	.	.	19	.	.	46
O=C(N/N=C/c1cccc([N+](=O)[O-])c1O)c1cccs1	-3	15	24	-6	2	64*
C[n+]1cccc2ccc3c(c21)OC(N)=C(C#N)C3c1ccccc1 (stereo unspecified)	13	8	4	-1	34	2
COc1ccc(/C=C2\SC(=Nc3ccccc3)NC2=O)cc1	-2	-16	.	3	-1	.
COc1ccc(C/C(N)=N/OC(=O)c2cccc([N+](=O)[O-])c2)cc1	-7	-56	-19	18*	-5	-3	APJ ag conf=19
Cc1ccc(C)c2sc(NC(=O)c3nc4ccccc4s3)nc12	-6	16	38	-3	-6	51*
O=C(C1CCC(CNS(=O)(=O)c2cccs2)CC1)N1CCN(c2ccc(Cl)cc2)CC1 (stereo unspecified)	-7	-40	-13	26*	-3	-7	APJ ag conf=20
CC(C)(C)OC(=O)NCCCCCc1cn([C@@H](CO)C(=O)NCCCCCCCCCCC(=O)N2CCN(C(=O)OC(C)(C)C)CC2)nn1	-3	-78	-11	45*	-3	-17	APJ ag conf=52*
SMILES	A3G deaminase	APJ antag	CXCR6 inh	APJ ag	APOBEC3A inh	CCR6 antag	others
Cc1ccc(S(=O)(=O)N2C(=O)CCC2C(=O)O/N=C(\N)c2ccc([N+](=O)[O-])cc2)cc1 (stereo unspecified)	2	-134	-17	36*	1	-26	APJ ag conf=20
O=C(CCC(=O)Nc1ccc(F)cc1)N/N=C/c1cc([N+](=O)[O-])ccc1O	0	21	11	-9	-1	62*
CCCCc1ccc(NC(=O)COc2ccc(C(=O)Nc3ccccc3OCC)cc2)cc1	2	-6	-5	36*	1	-7	APJ ag conf=4
O=C1COc2ccc(N3C(=O)C=CC3=O)cc2N1	49*	-15	.	1	-3	.
Cc1ccc(/C=N/NC(=O)CSc2nnc(-c3ccc(Cl)cc3)n2-c2ccc(Cl)cc2)o1	-9	-253	-47	28*	-3	-52	APJ ag conf=163*
COC1=C(Br)C(=O)c2ncccc2C1=O	.	.	59*	.	.	79*
Cc1cc(C)nc(N/N=C/c2cc(Br)ccc2O)n1	-4	3	44*	-3	0	44
CC(=O)Nc1ccc(NCCc2cccs2)cc1	.	.	-8	.	.	.
CCN1C(=O)/C(=C\c2ccc(-c3cccc(C(=O)OC)c3)o2)SC1=Nc1ccc(C(=O)O)cc1	-4	8	.	-1	2	.
CN(C)C(=O)c1cc(C(=O)c2ccccc2F)c[nH]1	-8	3	-3	0	-6	6
COc1ccc(COC[B-](F)(F)F)cc1	.	.	1	.	.	.
Cc1c2ccccc2c(C)c2c1ccc1ccccc12	-3	-27	-19	41*	1	-16	APJ ag conf=20
O=[N+]([O-])c1cc([N+](=O)[O-])c(Oc2cccnc2Br)cc1NN1CCCCC1	-7	-27	2	14	-3	1
COc1ccc(CCN2CCC(Nc3nc4ccccc4n3Cc3ccc(F)cc3)CC2)cc1	-3	18	1	32*	2	4	APJ ag conf=17
COc1ccccc1-n1c(CNC(=O)c2ccc(S(=O)(=O)N3CCOCC3)cc2)n[nH]c1=S	42*	-4	5	7	-5	4
O=C(Nc1nnc(CCc2ccccc2)s1)c1ccccc1F	-3	-13	3	0	-1	17
N/C(=N\OC(=O)c1cccc(F)c1)c1cccc([N+](=O)[O-])c1	0	-62	-31	15*	-2	-18	APJ ag conf=22
N=c1sccn1CC(=O)Nc1cc(S(=O)(=O)N2CCCCC2)ccc1Cl	-2	-9	-2	-3	1	16
CCN(C[C@H]1N[C@@](Cc2ccccc2)(C(=O)OC)[C@H]2C(=O)N(C)C(=O)[C@@H]12)C(C)=O	-6	4	-3	-1	-2	-4
O=C1C(Nc2ccccc2)=C(NS(=O)(=O)c2ccccc2)C(=O)c2ccccc21	-5	-28	18	-3	-2	50*
CC1=C(SCc2ccccc2)C(=O)c2ccccc2C1=O	.	.	7	.	.	40
Cc1ccc(-c2nn3c(C)nnc3s2)cc1NC(=O)c1ccc(-c2ccc(Cl)cc2Cl)o1	-3	-8	2	0	43*	-10
COc1ccc(OCC(=O)N/N=C/c2cccc3cccnc23)cc1	-7	-18	3	2	0	8
CNc1ccc(N=Nc2cccc3ncccc23)cc1	.	.	41*	.	.	61*
